These results are taken from ChEMBL document CHEMBL3259707, “Design and synthesis of human ABCB1 (P-glycoprotein) inhibitors by peptide coupling of diverse chemical scaffolds on carboxyl and amino termini of (S)-valine-derived thiazole amino acid” (J Med Chem, 2014).

Data set [1] deals with T1, ATP-dependent translocase ABCB1 (Homo sapiens, UniProt P08183). As to the kind of experiment: Inhibition of human wild type P-gp expressed in BacMam virus infected human HeLa cells assessed as calcein-AM accumulation at 10 uM after 10 mins by flow cytometry. The format is cell-based. The method in brief: (§1)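 HeLa cells transduced with BacMam WT-P-gp (10–15 particles/cell); 10 mM butyric acid added after 3–4 h, grown overnight at 37 °C. Trypsinized cells exposed to compound, then 0.5 μM calcein-AM for 10 min at 37 °C in the dark. […] Two independent experiments in triplicate, ± SD.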
T1 sequence (P08183 whole entry): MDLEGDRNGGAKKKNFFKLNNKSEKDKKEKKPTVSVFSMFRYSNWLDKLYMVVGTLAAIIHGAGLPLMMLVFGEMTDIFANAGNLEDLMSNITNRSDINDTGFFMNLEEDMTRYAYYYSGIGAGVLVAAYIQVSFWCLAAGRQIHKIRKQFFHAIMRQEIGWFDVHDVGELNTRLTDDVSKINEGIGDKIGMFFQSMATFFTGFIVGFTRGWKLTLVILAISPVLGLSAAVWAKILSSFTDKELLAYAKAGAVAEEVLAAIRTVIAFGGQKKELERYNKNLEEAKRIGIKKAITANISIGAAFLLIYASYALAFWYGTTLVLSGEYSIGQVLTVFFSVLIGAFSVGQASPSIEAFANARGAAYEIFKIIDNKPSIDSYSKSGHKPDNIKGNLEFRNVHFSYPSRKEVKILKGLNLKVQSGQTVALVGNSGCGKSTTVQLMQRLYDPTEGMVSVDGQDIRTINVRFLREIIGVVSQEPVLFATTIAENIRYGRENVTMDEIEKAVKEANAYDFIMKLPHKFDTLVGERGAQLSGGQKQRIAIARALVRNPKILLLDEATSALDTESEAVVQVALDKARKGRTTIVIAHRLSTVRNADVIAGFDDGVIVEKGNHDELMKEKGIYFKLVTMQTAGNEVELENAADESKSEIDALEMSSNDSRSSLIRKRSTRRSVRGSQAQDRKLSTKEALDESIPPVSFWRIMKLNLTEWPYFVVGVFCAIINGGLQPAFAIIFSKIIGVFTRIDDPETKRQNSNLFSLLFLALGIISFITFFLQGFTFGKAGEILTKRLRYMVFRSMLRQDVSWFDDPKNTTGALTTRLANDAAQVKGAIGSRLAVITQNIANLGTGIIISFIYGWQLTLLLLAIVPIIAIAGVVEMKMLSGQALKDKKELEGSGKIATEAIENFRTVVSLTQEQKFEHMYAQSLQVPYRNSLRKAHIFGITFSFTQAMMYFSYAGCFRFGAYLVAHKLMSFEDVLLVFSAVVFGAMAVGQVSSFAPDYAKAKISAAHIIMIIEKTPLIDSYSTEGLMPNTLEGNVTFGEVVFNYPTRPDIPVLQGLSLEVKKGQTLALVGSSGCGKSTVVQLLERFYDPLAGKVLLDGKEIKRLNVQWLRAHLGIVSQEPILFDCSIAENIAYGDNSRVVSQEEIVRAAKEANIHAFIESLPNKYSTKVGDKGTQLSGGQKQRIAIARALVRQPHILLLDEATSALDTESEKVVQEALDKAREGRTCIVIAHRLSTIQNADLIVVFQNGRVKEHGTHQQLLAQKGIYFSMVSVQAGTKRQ

A short description of data set [2]: Retardation factor of the compound using EtOAc-n-hexane at ratio of 1:1 by thin layer chromatography. The format is physicochemical.
Data set [3] in a line: Retention time of the compound by HPLC analysis. The class given is physicochemical. The method in brief: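 Reverse-phase C18 HPLC, isocratic acetonitrile/water 60:40, 1.0 mL/min, UV 254 nm; purity from major-peak area.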
The target in data set [4] is T1, ATP-dependent translocase ABCB1. Put plainly: Inhibition of human wild type P-gp expressed in BacMam virus infected human HeLa cells assessed as calcein-AM accumulation after 10 mins by flow cytometry. The format is cell-based. Conditions: for inhibition (INH): human, 10 min. In outline: as §1
Data set [5] in a line: Retardation factor of the compound using EtOAc-n-hexane at ratio of 3:2 by thin layer chromatography. The class given is physicochemical.
The nature of data set [6]: Inhibition of mouse P-gp.
In data set [7] the target is T1, ATP-dependent translocase ABCB1. As to the kind of experiment: Inhibition of human P-gp.
The nature of data set [8]: Cytotoxicity against human SW620 cells assessed as cell survival at 3 uM by MTT assay. The class given is cell-based, SW-620. Particulars: read-out: Activity. In outline: (§2)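 MTT survival. Cells seeded 5000–6000/well, attached 24 h at 37 °C, 5% CO2; test agent for 72 h; MTT 4 mg/mL stock added, 4 h at 37 °C; formazan dissolved in DMSO, A570 read. Four independent experiments, each in triplicate. SW620/Ad300 is the doxorubicin-selected P-gp subline of SW620; HEK293 grown in DMEM with G418 (2 mg/mL). All cells kept drug-free >2 weeks before assay.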
On the technique in general: Formazan colour is commonly taken as a measure of viable cells.

A short description of data set [9]: Cytotoxicity against human SW620/Ad300 cells overexpressing ABCB1 assessed as cell survival at 3 uM by MTT assay. Conditions: SW620/Ad300 cells that overexpress ABCB1, read-out: Activity. The class given is ADME, cell-based, SW-620. In outline: as §2
The nature of data set [10]: Cytotoxicity against human HEK293 cells assessed as cell survival at 3 uM by MTT assay. The format is cell-based. Conditions: read-out: Activity. The method in brief: as §2
Data set [11] is described as follows: Cytotoxicity against human HEK293 cells overexpressing human ABCB1 assessed as cell survival at 3 uM by MTT assay. The format is ADME, cell-based. Particulars: HEK293 cells that overexpress human ABCB1, read-out: Activity. In outline: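 HEK293 cells stably transfected with human ABCB1 cDNA, kept in DMEM with G418 (2 mg/mL) and drug-free for over 2 weeks. Cells seeded at 5000–6000/well, attached 24 h at 37 °C, 5% CO2, then exposed 72 h to modulator. MTT (4 mg/mL) added for 4 h, formazan dissolved in DMSO, absorbance read at 570 nm. Four independent experiments, each in triplicate.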

Data set [12] has as its target T1, ATP-dependent translocase ABCB1. As to the kind of experiment: Displacement of […] from ABCB1 (unknown origin) expressed in High Five insect cell membrane preincubated for 10 mins by autoradiography. In outline:
(§3)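 Compound 0–20 μM, 10 min at 37 °C. Then [125I]-IAAP (2200 Ci/mmol; 4–6 nM) added for 5 min under minimal light. UV 365 nm for 10 min, labeling read by autoradiography. Two independent experiments; curve fitted by one-phase decay.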
On the technique in general: Loss of bound radioactivity is the signal in a displacement assay; it reports binding, not function.

Data set [13] has the same target. Put plainly: Displacement of […] from ABCB1 (unknown origin) expressed in High Five insect cell membrane at >5 uM preincubated for 10 mins by autoradiography. Particulars: human. The method in brief: as §3

As to `CCOC(=O)c1csc([C@@H](NC(=O)c2csc([C@@H](NC(=O)c3cc(OC)c(OC)c(OC)c3)C(C)C)n2)C(C)C)n1`, the “inhibition (INH)” value in data set [1] was 55%. Also, the Rf in [2] stood at 0.4. The molecule also yielded a Retention_time in data set [3] of 3.6 min.

In the case of `COc1ccc(CNC(=O)c2csc([C@@H](NC(=O)c3csc([C@@H](NC(=O)OC(C)(C)C)C(C)C)n3)C(C)C)n2)c(OC)c1`, in [4] (hela), the IC50 (usually the point on the concentration scale where inhibition reaches its midpoint) is 2000 nM.

As to `CCOC(=O)c1csc([C@@H](NC(=O)c2cnc3ccccc3c2)C(C)C)n1`, the “inhibition (INH)” value in [1] is listed as 2%. For the same molecule, in data set [2], the Rf came out at 0.4. In [3], this molecule yielded a Retention_time of 3.3 min.

For `COc1ccc(NC(=O)c2csc([C@@H](NC(=O)c3csc([C@@H](NC(=O)OC(C)(C)C)C(C)C)n3)C(C)C)n2)c(OC)c1`, the IC50 in [4] is 2500 nM. For the same molecule, in data set [4] (hela), the “inhibition (INH)” value is “Dose-dependent effect”. The Rf in [2] came out at 0.55. Also, in data set [3], the Retention_time worked out at 7.6 min.

Regarding `CCOC(=O)c1csc([C@@H](NC(=O)/C=C/c2ccc(OC)c(OC)c2)C(C)C)n1`, in [1], the “inhibition (INH)” value is given as 11%. Further, the Rf in [2] was 0.5. The Retention_time in [3] is recorded as 3.4 min.

With `COc1cc(NC(=O)c2csc([C@@H](NC(=O)c3cc(OC)c(OC)c(OC)c3)C(C)C)n2)cc(OC)c1`, the “inhibition (INH)” value in data set [1] is on record as 37%. Besides, the Rf in data set [2] is on record as 0.55. In data set [3], this molecule had a Retention_time of 4.3 min.

Consider `COc1cc(C(=O)N[C@H](c2nc(C(=O)Nc3ccccc3C(=O)c3ccc(F)cc3)cs2)C(C)C)cc(OC)c1OC`, for which the “inhibition (INH)” value in data set [1] was 54%. In addition, the Rf in [5] stood at 0.4. Further, the Retention_time in [3] worked out at 9.5 min.

Turning to `COc1cc(C(=O)N[C@H](c2nc(C(=O)NCc3ccc(-c4ccccc4)cc3)cs2)C(C)C)cc(OC)c1OC`, the “inhibition (INH)” value in data set [1] was 23%. For the same molecule, in data set [5], the Rf worked out at 0.5. The Retention_time in data set [3] is recorded as 6.3 min.

`COc1cc(NC(=O)c2csc([C@@H](NC(=O)c3csc([C@@H](NC(=O)OC(C)(C)C)C(C)C)n3)C(C)C)n2)cc(OC)c1OC`: the IC50 in data set [4] was 6500 nM. Further, the “inhibition (INH)” value in data set [4] (hela) is reported as “Dose-dependent effect”. In addition, the Rf in data set [2] is reported as 0.45. In addition, the Retention_time in [3] is listed as 8 min.

`COc1cc(C(=O)N[C@H](c2nc(C(=O)Nc3ccc4c(c3)OCO4)cs2)C(C)C)cc(OC)c1OC`: in [1], the “inhibition (INH)” value is on record as 40%. The Rf in [5] came out at 0.5. In addition, the Retention_time in data set [3] was 3.5 min.

As to `COc1ccc(C(C)NC(=O)c2csc([C@@H](NC(=O)c3csc([C@@H](NC(=O)OC(C)(C)C)C(C)C)n3)C(C)C)n2)cc1` (stereo not given in full), the concentration for half-maximal inhibition (IC50) in data set [4] is 2000 nM.

For `CCOC(=O)c1csc([C@@H](NC(=O)c2csc([C@@H](NC(=O)c3ccc(OC)c(OC)c3)C(C)C)n2)C(C)C)n1`, in data set [4], the half-maximal inhibitory concentration (IC50) is 16000 nM. Besides, the “inhibition (INH)” value in data set [4] (hela) is reported as “Dose-dependent effect”. In addition, in data set [2], the Rf came out at 0.4. Further, the Retention_time in data set [3] worked out at 3.5 min.

As to `COc1cc2c(cc1OC)CN(C(=O)c1csc([C@@H](NC(=O)c3cc(OC)c(OC)c(OC)c3)C(C)C)n1)CC2`, the “inhibition (INH)” value in [1] is listed as 16%. For the same molecule, the Rf in [5] turned out to be 0.3. For the same molecule, the Retention_time in [3] came to 2.8 min.

Turning to `COc1cc(CNC(=O)c2csc([C@@H](NC(=O)c3cc(OC)c(OC)c(OC)c3)C(C)C)n2)cc(OC)c1OC`, in data set [1], the “inhibition (INH)” value was 4%. Besides, the Rf in data set [2] was 0.3. This molecule also came in with a Retention_time in data set [3] of 2.7 min.

Take `COc1cc(C(=O)N[C@H](c2nc(C(=O)NCc3ccc4c(c3)OCO4)cs2)C(C)C)cc(OC)c1OC`: the “inhibition (INH)” value in [1] is 20%. Besides, the Rf in [5] is 0.35. Besides, the Retention_time in data set [3] was determined as 3.1 min.

Turning to `COc1cc(C(=O)N[C@H](c2nc(C(=O)NCCc3ccccn3)cs2)C(C)C)cc(OC)c1OC`, the “inhibition (INH)” value in data set [1] is on record as 5%. Moreover, the Rf in [5] is given as 0.2. The molecule further came in with a Retention_time in [3] of 2.2 min.

For the molecule `CC(C)[C@@H]1NC(=O)c2csc(n2)[C@H](C(C)C)NC(=O)c2csc(n2)[C@H](C(C)C)NC(=O)c2csc1n2`, the half-maximal inhibitory concentration (IC50) in [6] stood at 2700 nM; in [7], 1500 nM. The viability at 3 µM in [8], in [9], in data set [10] and in data set [11] was greater than 85% throughout. The “inhibition (INH)” value in [12] is given as “Dose-dependent effect”; in [13], 90%.

Take `COc1cc2c(cc1OC)C(=O)C(CC1CCN(C(=O)c3csc([C@@H](NC(=O)OC(C)(C)C)C(C)C)n3)CC1)C2` (stereo not given in full): the “inhibition (INH)” value in [1] is reported as 15%. Further, in data set [2], the Rf is on record as 0.2. In addition, the Retention_time in [3] is 4.7 min.

Regarding `CCOC(=O)c1csc([C@@H](NC(=O)c2cc(OC)c(OC)c(OC)c2)C(C)C)n1`, the “inhibition (INH)” value in data set [1] was 10%. Besides, the Rf in data set [2] amounted to 0.6. In [3], the Retention_time was determined as 3.7 min.

Regarding `CC(C)[C@H]1NC(=O)c2csc(n2)[C@@H](C(C)C)NC(=O)c2csc(n2)[C@@H](C(C)C)NC(=O)c2csc1n2`, in data set [6], half-maximal inhibition (IC50) required 8400 nM.

For `COc1cc(C(=O)N[C@H](c2nc(C(=O)Nc3ccc(C(=O)c4ccccc4)cc3)cs2)C(C)C)cc(OC)c1OC`, the “inhibition (INH)” value in data set [1] was 18%. Further, the Rf in [5] is given as 0.5. In data set [3], this molecule displayed a Retention_time of 6.8 min.

Consider `COc1cc(NC(=O)c2csc([C@@H](NC(=O)c3cc(OC)c(OC)c(OC)c3)C(C)C)n2)cc(OC)c1OC`, for which, in data set [1], the “inhibition (INH)” value is listed as 58%. Further, the Rf in data set [2] was determined as 0.4. The Retention_time in data set [3] was found to be 3.3 min.

Turning to `COc1ccc([C@@H](C)NC(=O)c2csc([C@@H](NC(=O)c3cc(OC)c(OC)c(OC)c3)C(C)C)n2)cc1`, the “inhibition (INH)” value in [1] was 24%. Also, the Rf in data set [2] is given as 0.45. In data set [3], this molecule registered a Retention_time of 3.9 min.

In data set [7], `CCOC(=O)c1csc([C@@H](NC(=O)c2csc([C@@H](NC(=O)c3csc([C@@H](NC(=O)OC(C)(C)C)C(C)C)n3)C(C)C)n2)C(C)C)n1` came in with an IC50 of 1500 nM.

Consider `COc1cc(C(=O)N[C@H](c2nc(C(=O)NC3Cc4ccccc4C3)cs2)C(C)C)cc(OC)c1OC`, for which the “inhibition (INH)” value in data set [1] is recorded as 47%. In addition, in data set [5], the Rf is listed as 0.5. Also, the Retention_time in data set [3] is on record as 4.1 min.
